ChEMBL document CHEMBL1123247, “Nucleoside conjugates. 7. Synthesis and antitumor activity of 1-beta-D-arabinofuranosylcytosine conjugates of ether lipids” (J Med Chem, 1986)

Assays:
L1210 [1] = experiment: Antitumor activity was determined against the ip implanted L1210 leukemia in mice by range in survival days at 40 mg/kg (treatment of 1-5qd schedule) dosage; 24->45; assay type: functional, Mus musculus; details: route intraperitoneal
In short: (§1)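 DBA/2J mice, 23-28 g, in groups of 6, were inoculated ip with 1×10^6 L1210 cells on day 0. Dosing was ip starting 24 h later on the stated daily schedules. Conjugates were given as sonicated solutions and reference prodrugs as suspensions in 0.9% NaCl with 0.5% Tween-80. Mice were observed daily until death or 45 days. Median survival T/C was calculated from survivors per NCI protocols.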

L1210 [2] = experiment: Antitumor activity against the ic implanted L1210 lymphoid leukemia in mice (1,5,9qd treatment schedule) required to produce greatest increase in life span was determined; assay type: functional, Mus musculus
In short: (§2)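 DBA/2J mice, groups of 6 (26-32 g), got 1 × 10^5 L1210 cells ic on day 0. Dosing was ip starting 24 h later, as a sonicated solution or suspension in 0.9% NaCl with 0.5% Tween-80, over a wide dose range. Mice were followed daily until death. Median survival T/C was taken from survivors per NCI protocols, and ILS = (T/C − 1) × 100. Active range means doses giving ILS ≥25%; optimal dose means greatest ILS.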

P388 [3] = experiment: Antitumor activity was determined against the ip implanted P388 leukemia in mice by range in survival days at 60 mg/kg (1-5qd treatment schedule) dosage; Range is 35->45; assay type: functional, Mus musculus; details: route intraperitoneal
P388 [4] = experiment: Antitumor activity was determined against the ip implanted P388 leukemia in mice by percent increase in life span at 500 mg/kg (1 qd treatment schedule) dosage; assay type: functional, Mus musculus; details: route intraperitoneal
In short: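 DBA/2J mice, 23-33 g, in groups of 6, were inoculated ip with 1×10^6 P388 cells on day 0. Dosing was ip from 24 h on the stated schedules, in 0.9% NaCl with 0.5% Tween-80 (sonicated solution or suspension). Survival was followed daily until death or 45 days. Median T/C was calculated from survivors per NCI protocols, with ILS = (T/C − 1) × 100.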

L1210 [5] = experiment: Antitumor activity was determined against the ic implanted L1210 lymphoid leukemia in mice by change in body weight at 300 mg/kg (1 qd treatment schedule) dosage
P388 [6] = experiment: Antitumor activity was determined against the ip implanted P388 leukemia in mice by percent median survival rate (treated/control) at 500 mg/kg (1 qd treatment schedule) dosage; >45.0/11.0; assay type: functional, Mus musculus; details: route intraperitoneal
P388 [7] = experiment: Antitumor activity against ip implanted P388 leukemia in mice expressed as active dose range (1,5,9qd treatment schedule) required to produce increase in life span by >25% was determined; Range is 100-167; assay type: functional, Mus musculus
In short: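 P388 leukemia: 1 × 10^6 cells were given ip on day 0 to DBA/2J mice, groups of 6 (23-33 g). Treatment was ip from 24 h after inoculation, vehicle 0.9% NaCl with 0.5% Tween-80. Mice were observed daily until death or 45 days. Median survival T/C was calculated from survivors per NCI protocols, and ILS = (T/C − 1) × 100. Active range means doses giving ILS ≥25%; optimal dose means greatest ILS.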

L1210 [8] = experiment: Antitumor activity against ic implanted L1210 lymphoid leukemia in mice expressed as active dose range (1, 5, 9qd treatment schedule) required to produce increase in life span by >25% was determined; Range is 100-167; assay type: functional, Mus musculus; in short: as §2
L1210 [9] = experiment: Antitumor activity was determined against the ip implanted L1210 leukemia in mice by range in survival days at 400 mg/kg (treatment of 1qd schedule) dosage; Range is 20-33; assay type: functional, Mus musculus; details: route intraperitoneal; in short: as §1
L1210 [10] = experiment: Antitumor activity against ip implanted L1210 leukemia in mice expressed as active dose range (1-5qd treatment schedule) required to produce increase in life span by >25% was determined; Range is 40-80; assay type: functional, Mus musculus
In short: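 DBA/2J mice, groups of 6 (23-28 g), were inoculated ip with 1 × 10^6 L1210 cells on day 0. Dosing was ip from 24 h, in 0.9% NaCl with 0.5% Tween-80 (sonicated solution or suspension). Mice were observed daily until death or day 45. Median survival T/C followed NCI protocols, and ILS = (T/C − 1) × 100. Active range means doses giving ILS ≥25%; optimal dose means greatest ILS.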

P388 [11] = experiment: Antitumor activity was determined against the ip implanted P388 leukemia in mice by change in […] at 67 mg/kg (treatment of 1,5,9qd schedule) dosage; assay type: functional, Mus musculus; details: route intraperitoneal
In short: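 P388 leukemia, 1×10^6 cells implanted ip on day 0 into DBA/2J mice, groups of 6 (wt 23-33 g). Dosing ip started 24 h post-inoculation, vehicle 0.9% NaCl containing 0.5% Tween-80. Animals were observed daily until death or 45 days. Outputs were weight change, median survival T/C from survivors per NCI protocols, and %ILS = (T/C − 1) × 100.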

L1210 [12] = experiment: Antitumor activity was determined against the ip implanted L1210 leukemia in mice by percent median survival rate (treated/control) at 400 mg/kg (treatment of 1qd schedule) dosage; 25.0/7.0; assay type: functional, Mus musculus; details: route intraperitoneal; in short: as §1
L1210 [13] = experiment: Antitumor activity was determined against the ic implanted L1210 lymphoid leukemia in mice by percent increase in life span at 300 mg/kg (treatment of 1-5qd schedule) dosage; assay type: functional, Mus musculus; in short: as §2
P388 [14] = experiment: Antitumor activity was determined against the ip implanted P388 leukemia in mice by percent median survival rate (treated/control) at 200 mg/kg (treatment of 1-5qd schedule) dosage; 23.0/11.0; assay type: functional, Mus musculus; details: route intraperitoneal
L1210 [15] = experiment: Antitumor activity against ic implanted L1210 lymphoid leukemia in mice expressed as active dose range (1-5qd treatment schedule) required to produce increase in life span by >25% was determined; Range is 50-300; assay type: functional, Mus musculus; in short: as §2
[16] = system: Non-small cell lung cancer cell line; experiment: Compound was tested for the inhibition of non- small cell lung cancer; assay type: functional, cell-based; details: Homo sapiens
In short: (§3)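 Human leukemia and solid tumor cells in culture were exposed to compound for 48 h. Viability was scored by trypan blue dye exclusion. IC50 (50% inhibition) was estimated from response curves of three separate experiments.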

L1210 [17] = experiment: Antitumor activity was determined against the ip implanted L1210 leukemia in mice by percent median survival rate (treated/control) at 400 mg/kg (treatment of 1qd schedule) dosage; 9.5/8.0; assay type: functional, Mus musculus; details: route intraperitoneal; in short: as §1
L1210 [18] = experiment: Antitumor activity was determined against the ip implanted L1210 leukemia in mice by change in […] at 400 mg/kg (treatment of 1-5qd schedule) dosage; assay type: functional, Mus musculus; details: dose 200 mg/kg; route intraperitoneal; in the assay text read “200 mg/kg” for “400 mg/kg”
In short: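 DBA/2J mice, 6 per group (wt 23-28 g), inoculated ip with 1×10^6 L1210 cells on day 0. Treatment was given ip in 0.9% NaCl with 0.5% Tween-80, starting 24 h later. Weight change was taken on day 8. Mice were observed daily until death or 45 days. Median survival T/C and %ILS = (T/C − 1) × 100 came from survivors per NCI protocols, and 45-day survivors were counted.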

[19] = system: Small cell lung cancer cell line; experiment: Compound was tested for the inhibition of small cell lung cancer; assay type: functional, cell-based; details: Homo sapiens; in short: as §3

CCCCCCCCCCCCCCCC(=O)OC[C@H](COP(=O)(O)OP(=O)(O)OC[C@H]1O[C@@H](n2ccc(N)nc2=O)[C@@H](O)[C@@H]1O)OC(=O)CCCCCCCCCCCCCCC
Range (L1210 [1]): 24
Optimal dose (L1210 [2]): 133 mg
Range (P388 [3]): 35
ILS (P388 [4]): >309
Weight change (L1210 [5]): -0.88 g mouse-1
T/C (P388 [6]): >45%
Active dose range (P388 [7]): 100 mg/kg/day

CCCCCCCCCCCCCCCCOCC(COP(=O)(O)OP(=O)(O)OC[C@H]1O[C@@H](n2ccc(N)nc2=O)[C@@H](O)[C@@H]1O)OC(=O)CCCCCCCCCCCCCCC (mixture of isomers)
Active dose range (L1210 [8]): 100 mg/kg/day
Range (L1210 [9]): 20
Active dose range (L1210 [10]): 40 mg/kg/day

CCCCCCCCCCCCCCCCCCOCC(COP(=O)(O)OP(=O)(O)OC[C@H]1O[C@@H](n2ccc(N)nc2=O)[C@@H](O)[C@@H]1O)OC(=O)CCCCCCCCCCCCCCC (mixture of isomers)
Weight change (P388 [11]): 0.63 g mouse-1
T/C (L1210 [12]): 25%

Nc1ccn([C@@H]2O[C@H](CO)[C@@H](O)[C@@H]2O)c(=O)n1 [CYTARABINE]
ILS (L1210 [13]): 129
T/C (P388 [14]): 23%
Active dose range (L1210 [15]): 50 mg/kg/day
IC50 [16]: 34 µM
T/C (L1210 [17]): 9.5%
Weight change (L1210 [18]): -2.9 g mouse-1
IC50 [19]: > 100 µM
